# Laboratory results reported in the M2OR odorant receptor database.
# Target: T1, OR2M3 (Homo sapiens) (UniProt Q8NG83)
# T1 sequence (whole entry): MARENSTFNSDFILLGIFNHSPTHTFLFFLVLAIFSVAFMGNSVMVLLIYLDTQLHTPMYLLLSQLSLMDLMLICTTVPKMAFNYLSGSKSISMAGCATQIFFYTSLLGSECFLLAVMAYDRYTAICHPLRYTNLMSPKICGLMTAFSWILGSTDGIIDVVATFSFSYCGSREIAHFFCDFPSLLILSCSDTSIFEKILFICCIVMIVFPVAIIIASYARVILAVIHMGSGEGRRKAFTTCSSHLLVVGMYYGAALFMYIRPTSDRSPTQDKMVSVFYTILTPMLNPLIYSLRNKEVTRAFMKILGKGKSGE
# Conditions: stereoisomer not certain
# Outline: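 Each receptor–molecule pair is labelled responsive or non-responsive (inactive) according to whether the original authors judged the measured signal statistically different from baseline. The data were taken from the main text and supplementary material of published papers and checked for typos and inconsistencies. Assay methods differed by source, with transient luciferase assays in mammalian cell lines being common.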
# 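Further: active if original authors judged signal statistically different from baseline.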
row,Compound,odorant receptor agonist call
1,CCOC(=O)C1CCCCC1,inactive
2,CCCC(=O)OC,inactive
3,CCCC=CC=O,inactive
4,CC=CC(=O)C1=C(C)CCCC1(C)C,inactive
5,CC1=CCC(C(C)C)C=C1 (stereo unspecified),inactive
6,CC(C)c1ccc(C=O)cc1,inactive
7,CCC(C)C=O (stereo unspecified),inactive
8,CCCSSSC,inactive
9,CCOC(C)=O,inactive
10,COc1ccc(C)cc1O,inactive
11,Cc1ccc(O)cc1,inactive
12,CCCCCCC1CCC(=O)O1 (stereo unspecified),inactive
13,CCCCCC1CCC(=O)O1 (stereo unspecified),inactive
14,CCO,inactive
15,CCCCCCCCC1CCC(=O)O1 (stereo unspecified),inactive
16,CC(C)CO,inactive
17,CC(C)CC=O,inactive
18,Cc1c[nH]c2ccccc12,inactive

row,Compound,odorant receptor agonist call
1,C=CC(=O)CCCCC,inactive
2,CCC=CCCOC(C)=O,inactive
3,CCCC(=O)C(C)CC (stereo unspecified),inactive
4,CCC(C)COC(C)=O (stereo unspecified),inactive
5,CC(C)=CC1CC(C)CCO1 (stereo unspecified),inactive
6,CCCC(S)C(C)CO (stereo unspecified),active
7,CCCCCCC=CC=O,inactive
8,COc1nccnc1CC(C)C,inactive
9,SCc1cccs1,inactive
10,CCCCCCCC1CCCC(=O)O1 (stereo unspecified),inactive
11,COC1=C(C)OC(C)C1=O (stereo unspecified),inactive
12,CCOC(=O)CCSC,inactive
13,Cc1cccc(O)c1,inactive
14,CSSc1ccoc1C,inactive
15,CC(C)CCCCCCCCCCC=O,inactive
16,CSC,inactive
17,CCCCCC=CCCC=O,inactive
18,COC(=O)C=Cc1ccccc1,inactive
